# PKA-R1A act: activators of PKA-R1A holoenzyme, primary screen, biochemical, fluorescence polarization, Cy5-IP20, bovine R1A, mouse PKAc; activation, % at 11.4 µM; cAMP-dependent protein kinase type I-alpha regulatory subunit (Bos taurus) + …; AID 504707, 2011; PKA-R1A dissociation; scaled: DMSO 0%, 113 µM cGMP 100%; actives 0.083% (n = 340,000);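 active = percent activation above the mean of all tested compounds plus 3 SD, cut at about 19% in these data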;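 also: higher means more PKAc released from R1A so a rise in polarization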
# CRFR2-BP antag: antagonists of CRF-BP/CRF-R2 complex, primary screen, cell-based, HEK293, calcium dye fluorescence, uHTS; AID 588475, 2011; CRF-induced calcium fluorescence; actives 0.59% (n = 350,000); inhibition, % at 11.8 µM;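 active = inhibition of the ligand-induced calcium signal above about 50% at the single tested concentration, limit read from the data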
# PKA-R2B activ: activators of PKA-R2B holoenzyme, primary screen, biochemical, fluorescence polarization, Cy5-IP20, human | cAMP-dependent protein kinase catalytic subunit beta (Homo sapiens) + cAMP-dependent … | PKA-R2B holoenzyme dissociation; R2B truncated from residue 108, S112A mutant; 0% DMSO only, 100% 113 µM cGMP | activation, % at 11.4 µM | actives 0.079% (n = 340,000) | AID 504700, 2011;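 active = activation above a cutoff set at the mean over all compounds plus 3 SD, cut at about 18% in these data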;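 also: higher means more holoenzyme dissociation and a rise in polarization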
# SIRT5 block: SIRT5 desuccinylase inhibitors, primary screen, biochemical, fluorescence imaging, single point, set 5; inhibition, % at 15 µM; NAD-dependent protein deacylase sirtuin-5, mitochondrial (Homo sapiens), Q9NXA8; Purified SirT5, succinyl-peptide AMC, trypsin-coupled fluorescence; actives 1.1% (n = 330,000); in the data active = inhibition above about 15%
# Target sequence (Q9NXA8 whole entry, looked up): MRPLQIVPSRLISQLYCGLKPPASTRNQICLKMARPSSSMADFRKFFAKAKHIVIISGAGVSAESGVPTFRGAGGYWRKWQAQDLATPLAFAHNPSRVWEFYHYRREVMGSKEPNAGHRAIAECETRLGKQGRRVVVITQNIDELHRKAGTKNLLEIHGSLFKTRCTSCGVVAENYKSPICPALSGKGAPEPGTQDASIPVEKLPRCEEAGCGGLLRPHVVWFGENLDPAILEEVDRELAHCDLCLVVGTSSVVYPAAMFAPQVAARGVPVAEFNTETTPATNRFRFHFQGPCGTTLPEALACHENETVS
# S100A4 MyoIIA: inhibitors of S100A4-myosin IIA peptide binding, primary screen, biochemical, fluorescence polarization, TAMRA-MyoIIA peptide | Protein S100-A4 (Homo sapiens), P26447 | inhibition, % at 10.7 µM | actives 0.14% (n = 360,000);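 active = mean inhibition of at least 70% across replicates, with every replicate also reaching that level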
# Target sequence (P26447 whole entry, looked up): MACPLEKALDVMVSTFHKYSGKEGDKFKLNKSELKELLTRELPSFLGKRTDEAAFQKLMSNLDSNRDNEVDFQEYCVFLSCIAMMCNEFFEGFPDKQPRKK
#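 Material: S100A4 monomer (human). Medium: Calcium-containing HEPES buffer, pH 7.2. Probe or stimulus: labelled myosin peptide probe, 5 nM. Compound dosing: one concentration per compound. Timing: polarization read 5 min after assay mix addition, stable 5–60 min. Benchmarks: DMSO as neutral control, TFP as positive control.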
# Starred values were filed as active, the others as inactive; / = no result given. Shown are actives, neighbours in structure and some others; about 1.5% of the full set was active somewhere.
SMILES,PKA-R1A act,CRFR2-BP antag,PKA-R2B activ,SIRT5 block,S100A4 MyoIIA
C[C@@H]1CCCCO[C@@H](CN(C)Cc2ccc(C(F)(F)F)cc2)[C@H](C)CN([C@@H](C)CO)C(=O)c2cc(NC(=O)CCCN(C)C)ccc2O1,/,/,/,1,15
N/C(=N\OC(=O)COc1ccc(Cl)cc1)c1ccc(Cl)cc1,-2,37,-6,-1,-7
C[C@@H](NC(=O)C[C@H]1CC[C@H](NC(=O)C2CCC2)[C@H](CO)O1)c1ccccc1,/,/,/,2,4
C[C@@H](NC(=O)C[C@H]1C[C@@H]2c3cc(NC(=O)NC4CCCC4)ccc3O[C@@H]2[C@@H](CO)O1)c1ccccc1,/,/,/,0,0
O=S1c2ccccc2Nc2ccccc21,-12,-6,4,25*,2
Cc1ccc(C(=O)C2CCN(CC(=O)Nc3nc(C)cs3)CC2)cc1,-3,11,8,19*,2
COc1ccc(S(=O)(=O)N(C)C[C@H]2OCCCC[C@H](C)Oc3ccc(NC(=O)c4ccncc4)cc3C(=O)N([C@H](C)CO)C[C@H]2C)cc1,/,/,/,-3,-19
CNC(=O)CSc1nnnn1-c1ccc2c(c1)OCCO2,1,-28,-5,/,/
COc1ccc(NC(=O)Nc2ccc3c(c2)CC(=O)N([C@@H](C)CO)C[C@@H](C)[C@H](CN(C)S(=O)(=O)c2ccccc2)O3)cc1,/,/,/,4,-3
COc1ccc(NC(=O)CN2CCC3(O)CCCCC3C2c2cc(OC)ccc2OC)cc1 (stereo not drawn),-5,51*,-6,/,/
O=C(Nc1cccc(O)c1)c1ccc(NC(=O)c2cccs2)cc1,4,68*,-3,-1,-1
COc1cc(/C=C/C(=O)OCC(=O)NCC2CCCO2)ccc1OCC#N (stereo not drawn),0,9,-2,/,/
N#CCC(=O)Nc1ccc(C(=O)OCC(=O)NNC(=O)c2cccs2)cc1,6,55*,-6,-1,-5
CC(C)NC(=O)N1CCCCN2[C@@H](CO)[C@@H](c3ccc(C#CC4CC4)cc3)[C@@H]2C1,/,/,/,0,-3
COc1ccccc1S(=O)(=O)N(C)C[C@@H]1Oc2cc(C#CCC(C)C)ccc2S(=O)(=O)N([C@H](C)CO)C[C@H]1C,/,/,/,28*,3
COc1ccc(S(=O)(=O)N(C)C[C@@H]2Oc3ccc(NC(=O)CCC(F)(F)F)cc3C(=O)N([C@H](C)CO)C[C@H]2C)cc1,/,/,/,34*,-1
Cc1cc(C(=O)NNC(=O)C(CCC(N)=O)NS(=O)(=O)c2ccc(Cl)cc2)c(C)o1 (stereo not drawn),-2,67*,-4,-1,-12
COc1ccc(/C(C)=N/Nc2cccc(C(=O)O)c2)cc1OC,6,8,2,3,8
CCCNC(=O)[C@@H]1[C@@H](CO)[C@@H]2Cn3c(ccc(-c4ccc(F)cc4)c3=O)[C@H]1N2C,/,/,/,-7,1
CO[C@@H]1CN(C)C(=O)c2cc(NC(=O)Nc3cccc(F)c3)ccc2OC[C@H](C)N(C)C[C@H]1C,/,/,/,-3,-28
O=S(=O)(CCc1ccncc1)c1ccc(Cl)cc1,-2,5,0,27*,1
O=C(C[C@@H]1CC[C@H]2[C@@H](COC[C@@H](O)CN2C(=O)c2cccnc2)O1)NC1Cc2ccccc2C1,/,/,/,1,-21
CSc1ccccc1OCc1cc(C(=O)NCCN2CCCc3ccccc32)no1,-13,-10,-14,0,95*
CN1CCN(S(=O)(=O)c2cccc(C(=O)N3CCN(c4ccccc4)CC3)c2)CC1,-16,2,0,17*,-8
N#Cc1c(-c2cccs2)nc(SCc2ccc(Cl)cc2)[nH]c1=O,2,55*,1,/,-2
SMILES,PKA-R1A act,CRFR2-BP antag,PKA-R2B activ,SIRT5 block,S100A4 MyoIIA
C=CCNC(=S)NNC(=O)c1ccc(OCC)cc1,-3,109*,-5,/,/
CN(C)C(=O)[C@@H]1[C@@H](CO)[C@@H]2Cn3c(ccc(-c4ccncc4)c3=O)[C@@H]2N1Cc1ccccc1,/,/,/,5,9
CCOC(=O)N1CCN(C(=O)c2ccc3nc(SCc4ccc(F)cc4)n(C)c3c2)CC1,-2,51*,-5,7,0
O=C(c1ccccc1)N1CC2(C1)[C@H](c1ccccc1)[C@@H](CO)N2Cc1ccccn1,/,/,/,-1,107*
CCCC(=O)N1CC2(CCN(C(=O)NC(C)C)CC2)c2c([nH]c3cc(OC)ccc23)[C@@H]1CO,/,/,/,/,-6
O=C(C[C@H]1CC[C@H]2[C@@H](COC[C@H](O)CN2Cc2ccncc2)O1)NCc1ccccc1Cl,/,/,/,-4,1
N#C[C@H]1[C@@H](c2ccc(C#CC3CC3)cc2)[C@@H](CO)N1S(=O)(=O)c1ccccc1,/,/,/,-4,-47
O=C1c2cccc3c([N+](=O)[O-])ccc(c23)C(=O)N1c1ccccn1,-5,60*,-8,/,/
C[C@@H](O)C#Cc1cnc2c(c1)C(=O)N([C@@H](C)CO)C[C@H](C)[C@H](CN(C)C(=O)c1ccncc1)O2,/,/,/,-3,-5
C=C1CCC[C@]2(C)C[C@H]3OC(=O)C(CNC(C)(CO)CO)[C@H]3CC12 (stereo partly drawn),-6,86*,3,-4,-2
CCN1CCCc2cc(CN(CCN3CCOCC3)C(=S)Nc3ccc(OC)c(Cl)c3)ccc21,-2,7,-10,3,-4
CC1COc2ccccc2N1S(=O)(=O)c1ccc(Cl)cc1 (stereo not drawn),-15,-4,-5,-2,-4
COc1ccc(S(=O)(=O)Nc2ccc3c(c2)C(=O)N([C@@H](C)CO)C[C@@H](C)[C@H](CN(C)Cc2ccc(Oc4ccccc4)cc2)O3)cc1,/,/,/,25*,1

# Screening data (PubChem BioAssay)
